ChEMBL document CHEMBL4400542, “Epidermal Growth Factor Receptor-Targeted Multifunctional Photosensitizers for Bladder Cancer Imaging and Photodynamic Therapy” (J Med Chem, 2019)
Activity calls are given as the source filed them. The rule behind the calls is not given here.

What was measured:
[1] = Induction of singlet oxygen generation in oxygen-saturated toluene solution at 670 nm assessed as decay rate constant of triplet excited state by femtosecond transient absorption spectroscopy; format: functional
[2] = Induction of singlet oxygen generation assessed as energy transfer from the triplet chlorins to oxygen by femtosecond transient absorption spectroscopy; format: functional
[3] = Induction of singlet oxygen generation in deaerated toluene at 670 nm assessed as rate of singlet decay by femtosecond transient absorption spectroscopy; format: functional
[4] = Induction of singlet oxygen generation in deaerated toluene at 670 nm assessed as singlet decay life time by femtosecond transient absorption spectroscopy; format: functional
UMUC3 [5] = test: Anti-tumor activity against human UM-UC-3 cells xenografted in SCID mouse at 0.47 umol/kg, iv in presence of 135 J/cm2 light irradiation at 24 hrs post injection and measured every day till day 60; format: functional, organism-based
Outline: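 UMUC-3 cells implanted in right flank of SCID mice; at 4–5 mm tumors, PS given i.v. at 0.47 µmol/kg. Tumors exposed to 665 nm light, 135 J/cm2 at 75 mW/cm2, 24 h post-injection. Tumor regrowth monitored daily; mice euthanized at >400 mm3; tumor-free status scored at day 60.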

UMUC3 [6] = test: Anti-tumor activity against human UM-UC-3 cells xenografted in SCID mouse assessed as tumor necrosis at 0.47 umol/kg, iv in presence of 135 J/cm2 light irradiation at 24 hrs post injection and measured at 72 hrs post light exposure; format: functional, organism-based
UMUC3 [7] = test: Induction of apoptosis in human UM-UC-3 cells assessed as increase in necrotic cells at 1 uM in presence of light by Annexin V/propidium iodide-stining based flow cytometry; format: functional, cell-based
T-24 [8] = test: Induction of apoptosis in human T24 cells assessed as increase in apoptotic cells at 1 uM in presence of light by Annexin V/propidium iodide-stining based flow cytometry; format: functional, cell-based
[9] = target: Epidermal growth factor receptor (Homo sapiens) (UniProt P00533); test: Inhibition of EGFR autophosphorylation at Ty1068 in human T24 cells at 1 uM followed by PDT and measured after 24 hrs by Western blot analysis; format: cell-based
T-24 [10] = test: Induction of apoptosis in human T24 cells assessed as increase in necrotic cells at 1 uM in presence of light by Annexin V/propidium iodide-stining based flow cytometry; format: functional, cell-based
UMUC3 [11] = test: Induction of apoptosis in human UM-UC-3 cells assessed as increase in apoptotic cells at 100 nM in presence of light by Annexin V/propidium iodide-stining based flow cytometry; format: functional, cell-based
UMUC3 [12] = test: Induction of apoptosis in human UM-UC-3 cells assessed as increase in necrotic cells at 100 nM in presence of light by Annexin V/propidium iodide-stining based flow cytometry; format: functional, cell-based
UMUC3 [13] = test: Induction of apoptosis in human UM-UC-3 cells assessed as increase in apoptotic cells at 1 uM in presence of light by Annexin V/propidium iodide-stining based flow cytometry; format: functional, cell-based
[14] = target: Epidermal growth factor receptor (Homo sapiens) (UniProt P00533); test: Inhibition of EGFR autophosphorylation at Ty1068 in human UM-UC-3 cells at 100 nM followed by PDT and measured after 24 hrs by Western blot analysis; format: cell-based
[15] = target: Epidermal growth factor receptor (Homo sapiens) (UniProt P00533); test: Inhibition of EGFR autophosphorylation at Ty1068 in human UM-UC-3 cells at 1 uM followed by PDT and measured after 24 hrs by Western blot analysis; format: cell-based
T-24 [16] = test: Induction of apoptosis in human T24 cells assessed as increase in apoptotic cells at 100 nM in presence of light by Annexin V/propidium iodide-stining based flow cytometry; format: functional, cell-based
[17] = Induction of singlet oxygen generation in Ar-saturated toluene solution at 670 nm assessed as decay rate constant of triplet excited state by femtosecond transient absorption spectroscopy; format: functional
[18] = Drug uptake in human UM-UC-3 cells xenografted in SCID mouse at 50 uCi, iv administered at 24 hrs post imaging and measured at 24 to 72 post injection by PET imaging analysis; format: ADME, organism-based, UMUC3; details: in vivo
Outline: (§1)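 SCID mice (3/group) with UMUC3 tumors first given 18F-FDG (50 µCi) and imaged at 110 min. At 24 h later, 124I-labelled agent given i.v. (50, 25 or 15 µCi); microPET at 24, 48, 72 h post-injection, same bed position. Injected dose checked by well gamma counter, within ±5%.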

[19] = Drug uptake in human UM-UC-3 cells xenografted in SCID mouse at 15 uCi, iv measured at 24 to 72 post injection by PET imaging analysis; format: ADME, organism-based, UMUC3; details: in vivo; outline: as §1

Sequence of Epidermal growth factor receptor (Homo sapiens) (P00533 whole entry): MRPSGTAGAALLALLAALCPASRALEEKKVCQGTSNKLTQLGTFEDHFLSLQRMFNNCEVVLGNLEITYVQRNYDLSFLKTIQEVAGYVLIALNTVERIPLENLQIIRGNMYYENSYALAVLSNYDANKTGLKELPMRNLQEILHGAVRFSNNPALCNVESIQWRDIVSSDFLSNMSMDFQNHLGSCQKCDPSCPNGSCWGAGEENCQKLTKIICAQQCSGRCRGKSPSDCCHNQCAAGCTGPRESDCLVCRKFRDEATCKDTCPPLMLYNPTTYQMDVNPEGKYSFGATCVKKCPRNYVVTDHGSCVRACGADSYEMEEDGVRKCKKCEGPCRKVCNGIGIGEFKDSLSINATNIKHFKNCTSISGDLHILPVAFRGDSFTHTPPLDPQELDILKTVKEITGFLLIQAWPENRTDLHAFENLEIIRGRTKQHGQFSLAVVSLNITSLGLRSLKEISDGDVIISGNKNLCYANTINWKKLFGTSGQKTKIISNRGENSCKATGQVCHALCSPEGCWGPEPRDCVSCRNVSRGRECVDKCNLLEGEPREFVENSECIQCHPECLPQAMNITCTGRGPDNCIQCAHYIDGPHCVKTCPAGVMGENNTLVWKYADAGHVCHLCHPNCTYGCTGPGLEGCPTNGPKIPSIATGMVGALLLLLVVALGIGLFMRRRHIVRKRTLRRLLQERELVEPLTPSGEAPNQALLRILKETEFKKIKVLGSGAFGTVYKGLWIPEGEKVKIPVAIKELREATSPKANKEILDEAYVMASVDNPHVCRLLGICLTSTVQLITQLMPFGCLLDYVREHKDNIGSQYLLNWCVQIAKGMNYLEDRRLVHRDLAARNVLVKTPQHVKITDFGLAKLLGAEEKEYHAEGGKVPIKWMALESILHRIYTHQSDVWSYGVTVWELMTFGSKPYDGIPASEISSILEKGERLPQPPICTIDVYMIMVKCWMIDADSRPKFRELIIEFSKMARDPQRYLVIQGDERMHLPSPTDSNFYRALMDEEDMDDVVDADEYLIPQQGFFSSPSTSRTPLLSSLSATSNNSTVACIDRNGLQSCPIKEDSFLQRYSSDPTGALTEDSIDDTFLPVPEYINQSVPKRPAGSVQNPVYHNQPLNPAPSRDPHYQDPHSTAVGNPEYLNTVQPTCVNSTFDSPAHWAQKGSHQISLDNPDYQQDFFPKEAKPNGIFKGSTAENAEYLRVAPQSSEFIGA

Structure (SMILES)	K [1]	K [2]	K [3]	Time [4]	Activity (UMUC3 [5])	Activity (UMUC3 [6])	Activity (UMUC3 [7])	Activity (T-24 [8])	inhibition [9]	Activity (T-24 [10])	Activity (UMUC3 [11])	Activity (UMUC3 [12])	Activity (UMUC3 [13])	inhibition [14]	inhibition [15]	Activity (T-24 [16])	K [17]	Drug uptake [18]	Drug uptake [19]
CCC1=C(C)c2cc3[nH]c(cc4nc(c5c6[nH]c(cc1n2)c(C)c6C(=O)C5)[C@@H](CCC(=O)NCc1cccc(C#Cc2cccc(Nc5ncnc6cc(OCCOC)c(OCCOC)cc56)c2)c1)[C@@H]4C)c(C)c3C(C)OCc1cccc(I)c1 (some centres undefined)	2.07 ×10⁵ /s	1.03 ×10¹⁰ /M/s	7.5 ×10⁹ /s	133 pS	Active	Active	Active	Active	Active	Active	Active	Active	Active	Active	Active	inactive	9.8 ×10⁴ /s	–	–
CCC1=C(C)c2cc3[nH]c(cc4nc(c5c6[nH]c(cc1n2)c(C)c6C(=O)C5)[C@@H](CCC(=O)NCc1cccc(C#Cc2cccc(Nc5ncnc6cc(OCCOC)c(OCCOC)cc56)c2)c1)[C@@H]4C)c(C)c3C(C)OCc1cccc([124I])c1 (some centres undefined)	–	–	–	–	–	–	–	–	–	–	–	–	–	–	–	–	–	Active	Active
